# Assay results reported in ChEMBL document CHEMBL4765233, “From Lead to Drug Candidate: Optimization of 3-(Phenylethynyl)-1H-pyrazolo[3,4-d]pyrimidin-4-amine Derivatives as Agents for the Treatment of Triple Negative Breast Cancer” (J Med Chem, 2016).
# The source made the active and inactive calls. The rule behind the calls is not given here.
# Key:
# [1] = tested on: MDA-MB-231; assay: Induction of apoptosis in human MDA-MB-231 cells assessed as live cells at 0.1 uM incubated for 24 hrs by annexin V-FITC and propidium iodide staining based flow cytometry analysis (reference value: 96.95 %); assay type: functional
# [2] = species: Danio rerio; assay: Antiangiogenesis activity in EGFP-labelled zebrafish embryo assessed as reduction in formation of intersegmental vessels at 1.25 to 5 uM incubated for overnight by fluorescence microscopic analysis; assay type: functional, organism-based; conditions: dose 1.25-5 µM
# Procedure, shortened: (§1)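 Transgenic FLK:EGFP zebrafish kept at 28 °C, pH 7.2−7.4, 14 h light/10 h dark. Embryos at 30 hpf incubated overnight with compound at 1.25, 2.5 or 5 μM beside a blank control. Fish anaesthetized, then vessels imaged by fluorescence microscopy.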
# [3] = Acute toxicity in Sprague-Dawley rat assessed as histopathological changes in heart at 100 mg/kg, po administered as single dose measured after 24 hrs by H and E staining based light microscope analysis; assay type: organism-based; conditions: in vivo
# Procedure, shortened: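 Sprague-Dawley rats received a single oral dose of 100 mg/kg in sterile water with 25% (v/v) PEG400 plus 5% DMSO. Organs were examined by histology and immunohistochemistry for pathological changes. Behaviour and side effects were checked daily.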
# [4] = molecular target: Platelet-derived growth factor receptor beta (Homo sapiens, UniProt P09619); assay: Inhibition of human recombinant PDGFRbeta (557 to end residues) using poly(Glu, Tyr)4:1 as substrate incubated for 40 mins in presence of [gamma33P-ATP] by radiometric scintillation counting analysis
# [5] = tested on: MDA-MB-435; assay: Antiproliferative activity against human MDA-MB-435 cells assessed as reduction in cell viability incubated for 72 hrs by MTT assay; assay type: functional, cell-based; conditions: MDA-MB-435, 72 h
# Procedure, shortened: (§2)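 MTT viability assay. ATCC cell lines were grown in designated medium with 10% FBS at 37 °C, 5% CO2. Cells seeded at 1500−30000 per well and incubated 24 h, then exposed to compound (0−10 μg/mL) for 72 h. MTT added for 2−4 h. Formazan dissolved in DMSO (adherent) or acidified SDS overnight (suspension), absorbance read at 570 nm. Triplicates; IC50 calculated.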
# [6] = tested on: MDA-MB-231; assay: Induction of apoptosis in human MDA-MB-231 cells assessed as live cells at 0.03 uM incubated for 24 hrs by annexin V-FITC and propidium iodide staining based flow cytometry analysis (reference value: 96.95 %); assay type: functional
# [7] = tested on: MDA-MB-231; assay: Antiproliferative activity against human MDA-MB-231 cells assessed as reduction in cell viability incubated for 72 hrs by MTT assay; assay type: functional, cell-based; conditions: MDA-MB-231, 72 h; procedure, shortened: as §2
# [8] = tested on: L929; assay: Cytotoxicity against mouse L929 cells assessed as reduction in cell viability incubated for 72 hrs by MTT assay; assay type: cell-based; conditions: L929, 72 h; procedure, shortened: as §2
# [9] = tested on: MDA-MB-231; assay: Induction of apoptosis in human MDA-MB-231 cells assessed as early apoptotic cells at 0.01 uM incubated for 24 hrs by annexin V-FITC and propidium iodide staining based flow cytometry analysis (reference value: 2 %); assay type: functional
# [10] = tested on: MDA-MB-231; assay: Inhibition of Fra1 expression in human MDA-MB-231 cells at >0.03 uM incubated for 20 hrs by Western blot analysis; assay type: functional, cell-based; conditions: dose microM >0.03, time 20.0 hrs
# Procedure, shortened: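 MDA-MB-231 cells treated with a series of concentrations for 20 h at 37 °C. Cells washed with ice-cold saline and lysed in RIPA buffer with protease cocktail. Lysates cleared at 12000 rpm for 10 min at 4 °C and protein quantified by Bradford. Equal protein separated by SDS-PAGE, transferred to PVDF and probed with antibodies.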
# [11] = tested on: MDA-MB-231; assay: Induction of apoptosis in human MDA-MB-231 cells xenografted in SCID mouse assessed as increase in cleaved caspase-3 level in tumor tissue at 40 mg/kg, po QD for 21 days by immunohistochemical analysis; assay type: functional, organism-based; conditions: dose 40.0 mg/kg/day, time 21.0 day
# Procedure, shortened: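 SCID mice carried subcutaneous MDA-MB-231 xenografts (5 × 10^6 cells in 100 μL). Oral dosing in water with 25% PEG400 and 5% DMSO began at 150–200 mm3. Tumours were removed at the end of study, formalin-fixed and paraffin-embedded, then immunostained.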
# [12] = species: Danio rerio; assay: Antiangiogenesis activity in EGFP-labelled zebrafish embryo assessed as reduction in formation of dorsal aorta at 1.25 to 5 uM incubated for overnight by fluorescence microscopic analysis; assay type: functional, organism-based; conditions: dose 1.25-5 µM; procedure, shortened: as §1
# [13] = molecular target: Mitogen-activated protein kinase 14 (Homo sapiens, UniProt Q16539); assay: Inhibition of human full length recombinant p38alpha using myelin basic protein as substrate incubated for 40 mins in presence of [gamma33P-ATP] by radiometric scintillation counting analysis
# Procedure, shortened: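 Radiometric kinase assay run as an external profiling service, with ATP at the Km of each kinase. IC50 values are means of two independent experiments.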
# [14] = molecular target: Fibroblast growth factor receptor 2 (Homo sapiens, UniProt P21802, N549H); assay: Inhibition of human recombinant FGFR2 N549H mutant (456 to 770 residues) using GGEEEEYFELVKKKK as substrate incubated for 40 mins in presence of [gamma33P-ATP] by radiometric scintillation counting analysis
# [15] = tested on: ZR-75-1; assay: Antiproliferative activity against human ZR-75-1 cells assessed as reduction in cell viability incubated for 72 hrs by MTT assay; assay type: functional, cell-based; conditions: ZR-75-1, 72 h; procedure, shortened: as §2
# [16] = tested on: MDA-MB-231; assay: Antitumor activity against human MDA-MB-231 cells xenografted in SCID mouse assessed as tumor growth inhibition administered orally once daily for 21 days and measured every 3 days; assay type: functional; conditions: dose 10-40 mg/kg/day, time 21.0 day
# Procedure, shortened: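 SCID mice (5−6 weeks) injected subcutaneously with 100 μL of cells at 5 × 10^7/mL. At 150−200 mm3 mice randomized, 6 per group. Oral compounds given in water with 25% PEG400 plus 5% DMSO; paclitaxel given 10 mg/kg/week iv. Tumor volume a×b²/2 and body weight measured every 3 days. Inhibition rate (c−d)/c×100% against vehicle control.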
# [17] = tested on: MDA-MB-231; assay: Antimigratory activity against human MDA-MB-231 cells assessed as inhibition of cell migration at 0.3 uM incubated for 20 hrs by wound healing assay; assay type: functional, cell-based
# Procedure, shortened: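 MDA-MB-231 monolayer grown to confluence, scratched with a sterile pipet tip, rinsed with physiological saline, then given DMEM containing vehicle or compound. Wound imaged after 20 h to assess migration.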
# [18] = tested on: Ramos; assay: Antiproliferative activity against human Ramos cells assessed as reduction in cell viability incubated for 72 hrs by MTT assay; assay type: functional, cell-based; procedure, shortened: as §2
# [19] = tested on: MDA-MB-231; assay: Induction of apoptosis in human MDA-MB-231 cells assessed as early apoptotic cells at 0.03 uM incubated for 24 hrs by annexin V-FITC and propidium iodide staining based flow cytometry analysis (reference value: 2 %); assay type: functional
# [20] = tested on: MDA-MB-231; assay: Induction of apoptosis in human MDA-MB-231 cells incubated for 24 hrs by annexin V-FITC and propidium iodide staining based flow cytometry analysis; assay type: functional, cell-based; conditions: dose 0.01-0.1 µM
# Procedure, shortened: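 MDA-MB-231 cells (2 × 10^5) plated in six-well plates, treated with vehicle or compound at various concentrations for 24 h at 37 °C. Harvested, washed with ice-cold PBS, stained with Annexin V-FITC/PI and analysed by flow cytometry.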
# [21] = tested on: L02; assay: Cytotoxicity against human L02 cells assessed as reduction in cell viability incubated for 72 hrs by MTT assay; assay type: cell-based; conditions: L02, 72 h; procedure, shortened: as §2
# Chain of Fibroblast growth factor receptor 2 (P21802 22-821 N549H limits assumed): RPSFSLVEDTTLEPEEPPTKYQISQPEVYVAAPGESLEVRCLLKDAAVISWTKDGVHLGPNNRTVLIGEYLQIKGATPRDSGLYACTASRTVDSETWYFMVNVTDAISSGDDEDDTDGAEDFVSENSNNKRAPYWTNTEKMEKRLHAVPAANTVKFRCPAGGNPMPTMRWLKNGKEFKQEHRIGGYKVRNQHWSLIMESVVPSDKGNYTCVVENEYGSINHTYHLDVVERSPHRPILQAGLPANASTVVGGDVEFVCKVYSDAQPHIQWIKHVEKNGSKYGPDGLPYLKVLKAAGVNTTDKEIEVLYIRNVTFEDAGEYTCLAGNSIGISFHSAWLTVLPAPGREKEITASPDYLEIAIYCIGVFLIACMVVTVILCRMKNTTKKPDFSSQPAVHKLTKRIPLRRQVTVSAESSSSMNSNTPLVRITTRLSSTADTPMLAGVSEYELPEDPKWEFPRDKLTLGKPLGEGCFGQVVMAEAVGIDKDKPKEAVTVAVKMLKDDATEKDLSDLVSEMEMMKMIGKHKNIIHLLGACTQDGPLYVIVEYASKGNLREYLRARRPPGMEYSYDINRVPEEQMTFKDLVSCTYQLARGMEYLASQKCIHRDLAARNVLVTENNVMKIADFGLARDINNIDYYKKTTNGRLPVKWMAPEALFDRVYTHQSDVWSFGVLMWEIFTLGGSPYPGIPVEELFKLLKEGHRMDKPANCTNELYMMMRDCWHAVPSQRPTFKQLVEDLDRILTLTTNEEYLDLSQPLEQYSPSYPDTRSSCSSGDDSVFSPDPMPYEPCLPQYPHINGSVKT
# Chain of Platelet-derived growth factor receptor beta (P09619 whole entry): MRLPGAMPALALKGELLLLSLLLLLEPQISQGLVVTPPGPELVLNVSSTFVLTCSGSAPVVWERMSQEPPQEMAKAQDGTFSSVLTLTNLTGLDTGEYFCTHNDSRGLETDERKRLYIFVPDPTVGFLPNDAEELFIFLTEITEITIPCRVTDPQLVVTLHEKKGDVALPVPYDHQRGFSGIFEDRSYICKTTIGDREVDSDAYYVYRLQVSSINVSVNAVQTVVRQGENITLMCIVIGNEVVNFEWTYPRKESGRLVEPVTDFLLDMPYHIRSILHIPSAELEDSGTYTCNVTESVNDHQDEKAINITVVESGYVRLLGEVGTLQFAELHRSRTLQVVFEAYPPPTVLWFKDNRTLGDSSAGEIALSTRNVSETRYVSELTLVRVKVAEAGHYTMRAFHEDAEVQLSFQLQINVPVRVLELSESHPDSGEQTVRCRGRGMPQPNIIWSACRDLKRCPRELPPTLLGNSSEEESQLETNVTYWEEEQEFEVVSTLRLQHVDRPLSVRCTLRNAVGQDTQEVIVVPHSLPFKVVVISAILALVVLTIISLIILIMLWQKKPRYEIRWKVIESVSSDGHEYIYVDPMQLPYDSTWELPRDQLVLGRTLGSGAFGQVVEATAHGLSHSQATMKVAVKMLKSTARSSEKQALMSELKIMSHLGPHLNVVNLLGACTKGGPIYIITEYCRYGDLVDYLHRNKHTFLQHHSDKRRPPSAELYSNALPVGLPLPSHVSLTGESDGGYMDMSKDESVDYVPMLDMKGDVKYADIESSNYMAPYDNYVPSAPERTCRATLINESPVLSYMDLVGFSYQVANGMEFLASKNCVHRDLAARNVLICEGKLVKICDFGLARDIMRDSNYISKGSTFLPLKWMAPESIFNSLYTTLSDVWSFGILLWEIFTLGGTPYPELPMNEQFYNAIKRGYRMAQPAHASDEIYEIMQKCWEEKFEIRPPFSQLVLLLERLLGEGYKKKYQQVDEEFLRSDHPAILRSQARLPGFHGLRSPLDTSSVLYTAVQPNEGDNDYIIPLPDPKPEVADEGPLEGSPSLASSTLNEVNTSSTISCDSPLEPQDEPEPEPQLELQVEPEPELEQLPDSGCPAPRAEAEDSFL
# Chain of Mitogen-activated protein kinase 14 (Q16539 whole entry): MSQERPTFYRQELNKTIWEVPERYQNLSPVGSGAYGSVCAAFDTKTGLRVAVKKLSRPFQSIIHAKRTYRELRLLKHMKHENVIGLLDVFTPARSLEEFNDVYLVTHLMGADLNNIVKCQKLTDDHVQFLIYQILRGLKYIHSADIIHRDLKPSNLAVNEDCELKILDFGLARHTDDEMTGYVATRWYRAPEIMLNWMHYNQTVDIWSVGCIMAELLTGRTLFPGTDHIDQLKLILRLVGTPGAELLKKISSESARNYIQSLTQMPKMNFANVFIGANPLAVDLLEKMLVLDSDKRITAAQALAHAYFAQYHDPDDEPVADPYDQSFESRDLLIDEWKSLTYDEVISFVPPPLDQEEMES
compound,measurement,setting,value
Cc1ccc(NC(=O)c2ccc(C)c(C(F)(F)F)c2)cc1C#Cc1nn([C@H]2CC[C@H](O)CC2)c2ncnc(N)c12,Activity,[1],67.94%
same,Activity,[2],Active
same,Activity,[3],Non-Toxic
same,IC50,[4],> 10000 nM
same,IC50,[5],8 nM
same,Activity,[6],78.36%
same,IC50,[7],30 nM
same,IC50,[8],> 10000 nM
same,Activity,[9],5.05%
same,inhibition,[10],Active
same,Activity,[11],Active
same,Activity,[12],inactive
same,IC50,[13],342 nM
same,IC50,[14],40 nM
same,IC50,[15],10000 nM
same,Activity,[16],Dose-dependent effect
same,Activity,[17],Active
same,IC50,[18],10000 nM
same,Activity,[19],8.02%
same,Activity,[20],Dose-dependent effect
same,IC50,[21],> 10000 nM
